Source: ChEMBL document CHEMBL4145582, “Cytotoxic and Antibacterial Eremophilane Sesquiterpenes from the Marine-Derived Fungus Cochliobolus lunatus SCSIO41401” (J Nat Prod, 2018)
Values belong to the compound of their own block, whether it stands above or below them. Active and inactive are the calls of the source. The rule behind the calls is not given here.

How the values were obtained:
ACHN [1] = experiment: Induction of apoptosis in human ACHN cells assessed as early apoptotic cells at 2 uM after 24 hrs by Annexin V-FITC/propidium iodide staining based flow cytometric method (reference value: 0%); format: functional
Method in brief: (§1)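 ACHN cells are treated at 1, 2 and 4 μM for 24, 48 and 72 h. Cells are then double-stained with annexin V-FITC and propidium iodide and analysed by flow cytometry. Early apoptotic, late apoptotic, necrotic and viable fractions are quantified.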

ACHN [2] = experiment: Induction of apoptosis in human ACHN cells assessed as viable cells at 2 uM after 24 hrs by Annexin V-FITC/propidium iodide staining based flow cytometric method (reference value: 100%); format: functional; conditions: read-out: Activity; method in brief: as §1
ACHN [3] = experiment: Cytotoxicity against human ACHN cells after 72 hrs by CCK8 assay; format: functional, cell-based
Method in brief: (§2)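 Renal cancer lines ACHN, 786-O and OS-RC-2; cell viability read by CCK-8 assay, with sorafenib as positive control.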

786-0 = experiment: Cytotoxicity against human 786-O cells after 72 hrs by CCK8 assay; format: functional, cell-based; conditions: 786-0, 72 h; method in brief: as §2
OS-RC-2 = experiment: Cytotoxicity against human OS-RC2 cells after 72 hrs by CCK8 assay; format: functional, cell-based; conditions: OS-RC-2, 72 h; method in brief: as §2
HepG2 = experiment: Cytotoxicity against human HepG2 cells after 6 days by MTT assay; format: functional, cell-based; conditions: HepG2, 144 h
Method in brief: (§3)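 HepG-2 and SGC7901 cells; growth inhibition read by MTT method, with 5-fluorouracil as positive control.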

SGC-7901 = experiment: Cytotoxicity against human SGC7901 cells after 6 days by MTT assay; format: functional, cell-based; conditions: SGC-7901, 144 h; method in brief: as §3
Escherichia coli = experiment: Antimicrobial activity against Escherichia coli ATCC 25922 after 24 hrs by serial dilution method; format: functional; conditions: ATCC 25922, 24 h
Method in brief: (§4)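 Serial broth dilution in 96-well microtiter plates. Compounds and controls are dissolved in DMSO as stock. Bacteria are grown overnight at 37 °C, then diluted to 10^6 cfu/mL. E. coli and S. aureus are grown in Luria–Bertani broth. P. multocida and E. rhusiopathiae are grown in trypticase soy broth with 10% calf serum. Plates are incubated at 37 °C for 24 h and read at 630 nm.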

Staphylococcus aureus = experiment: Antimicrobial activity against Staphylococcus aureus subsp. aureus Rosenbach ATCC 25923 after 24 hrs by serial dilution method; format: functional; conditions: Rosenbach ATCC 25923, 24 h; method in brief: as §4
[4] = test system: Erysipelothrix rhusiopathiae; experiment: Antimicrobial activity against Erysipelothrix rhusiopathiae ATCC 19414 after 24 hrs by serial dilution method; format: functional; conditions: ATCC 19414, 24 h; method in brief: as §4
Pasteurella multocida = experiment: Antimicrobial activity against Pasteurella multocida subsp. multocida ATCC 43137 after 24 hrs by serial dilution method; format: functional; conditions: ATCC 43137, 24 h; method in brief: as §4
ACHN [5] = experiment: Cell cycle arrest in human ACHN cells at 1 to 4 uM after 24 to 72 hrs by propidium iodide staining based flow cytometric method; format: functional
ACHN [6] = experiment: Induction of apoptosis in human ACHN cells assessed as viable cells at 1 uM after 24 hrs by Annexin V-FITC/propidium iodide staining based flow cytometric method (reference value: 100%); format: functional; conditions: read-out: Activity; method in brief: as §1
ACHN [7] = experiment: Induction of apoptosis in human ACHN cells assessed as early apoptotic cells at 1 uM after 24 hrs by Annexin V-FITC/propidium iodide staining based flow cytometric method (reference value: 0%); format: functional; method in brief: as §1
ACHN [8] = experiment: Induction of apoptosis in human ACHN cells assessed as late apoptotic cells at 1 uM after 24 hrs by Annexin V-FITC/propidium iodide staining based flow cytometric method (reference value: 0%); format: functional; method in brief: as §1
ACHN [9] = experiment: Induction of apoptosis in human ACHN cells assessed as necrotic cells at 1 uM after 24 hrs by Annexin V-FITC/propidium iodide staining based flow cytometric method (reference value: 0%); format: functional; method in brief: as §1
ACHN [10] = experiment: Induction of apoptosis in human ACHN cells assessed as late apoptotic cells at 2 uM after 24 hrs by Annexin V-FITC/propidium iodide staining based flow cytometric method (reference value: 0%); format: functional; method in brief: as §1
ACHN [11] = experiment: Induction of apoptosis in human ACHN cells assessed as necrotic cells at 2 uM after 24 hrs by Annexin V-FITC/propidium iodide staining based flow cytometric method (reference value: 0%); format: functional; method in brief: as §1
ACHN [12] = experiment: Induction of apoptosis in human ACHN cells assessed as viable cells at 4 uM after 24 hrs by Annexin V-FITC/propidium iodide staining based flow cytometric method (reference value: 100%); format: functional; conditions: read-out: Activity; method in brief: as §1
ACHN [13] = experiment: Induction of apoptosis in human ACHN cells assessed as early apoptotic cells at 4 uM after 24 hrs by Annexin V-FITC/propidium iodide staining based flow cytometric method (reference value: 0%); format: functional; method in brief: as §1
ACHN [14] = experiment: Induction of apoptosis in human ACHN cells assessed as late apoptotic cells at 4 uM after 24 hrs by Annexin V-FITC/propidium iodide staining based flow cytometric method (reference value: 0%); format: functional; method in brief: as §1
ACHN [15] = experiment: Induction of apoptosis in human ACHN cells assessed as necrotic cells at 4 uM after 24 hrs by Annexin V-FITC/propidium iodide staining based flow cytometric method (reference value: 0%); format: functional; method in brief: as §1
ACHN [16] = experiment: Induction of apoptosis in human ACHN cells assessed as viable cells at 1 uM after 48 hrs by Annexin V-FITC/propidium iodide staining based flow cytometric method (reference value: 100%); format: functional; conditions: read-out: Activity; method in brief: as §1
ACHN [17] = experiment: Induction of apoptosis in human ACHN cells assessed as early apoptotic cells at 1 uM after 48 hrs by Annexin V-FITC/propidium iodide staining based flow cytometric method (reference value: 0%); format: functional; method in brief: as §1
ACHN [18] = experiment: Induction of apoptosis in human ACHN cells assessed as late apoptotic cells at 1 uM after 48 hrs by Annexin V-FITC/propidium iodide staining based flow cytometric method (reference value: 0%); format: functional; method in brief: as §1
ACHN [19] = experiment: Induction of apoptosis in human ACHN cells assessed as necrotic cells at 1 uM after 48 hrs by Annexin V-FITC/propidium iodide staining based flow cytometric method (reference value: 0%); format: functional; method in brief: as §1
ACHN [20] = experiment: Induction of apoptosis in human ACHN cells assessed as viable cells at 2 uM after 48 hrs by Annexin V-FITC/propidium iodide staining based flow cytometric method (reference value: 100%); format: functional; conditions: read-out: Activity; method in brief: as §1
ACHN [21] = experiment: Induction of apoptosis in human ACHN cells assessed as early apoptotic cells at 2 uM after 48 hrs by Annexin V-FITC/propidium iodide staining based flow cytometric method (reference value: 0%); format: functional; method in brief: as §1
ACHN [22] = experiment: Induction of apoptosis in human ACHN cells assessed as late apoptotic cells at 2 uM after 48 hrs by Annexin V-FITC/propidium iodide staining based flow cytometric method (reference value: 0%); format: functional; method in brief: as §1
ACHN [23] = experiment: Induction of apoptosis in human ACHN cells assessed as necrotic cells at 2 uM after 48 hrs by Annexin V-FITC/propidium iodide staining based flow cytometric method (reference value: 0%); format: functional; method in brief: as §1
ACHN [24] = experiment: Induction of apoptosis in human ACHN cells assessed as viable cells at 4 uM after 48 hrs by Annexin V-FITC/propidium iodide staining based flow cytometric method (reference value: 100%); format: functional; conditions: read-out: Activity; method in brief: as §1
ACHN [25] = experiment: Induction of apoptosis in human ACHN cells assessed as early apoptotic cells at 4 uM after 48 hrs by Annexin V-FITC/propidium iodide staining based flow cytometric method (reference value: 0%); format: functional; method in brief: as §1
ACHN [26] = experiment: Induction of apoptosis in human ACHN cells assessed as late apoptotic cells at 4 uM after 48 hrs by Annexin V-FITC/propidium iodide staining based flow cytometric method (reference value: 0%); format: functional; method in brief: as §1
ACHN [27] = experiment: Induction of apoptosis in human ACHN cells assessed as necrotic cells at 4 uM after 48 hrs by Annexin V-FITC/propidium iodide staining based flow cytometric method (reference value: 0%); format: functional; method in brief: as §1
ACHN [28] = experiment: Induction of apoptosis in human ACHN cells assessed as viable cells at 1 uM after 72 hrs by Annexin V-FITC/propidium iodide staining based flow cytometric method (reference value: 100%); format: functional; conditions: read-out: Activity; method in brief: as §1
ACHN [29] = experiment: Induction of apoptosis in human ACHN cells assessed as early apoptotic cells at 1 uM after 72 hrs by Annexin V-FITC/propidium iodide staining based flow cytometric method (reference value: 0%); format: functional; method in brief: as §1
ACHN [30] = experiment: Induction of apoptosis in human ACHN cells assessed as late apoptotic cells at 1 uM after 72 hrs by Annexin V-FITC/propidium iodide staining based flow cytometric method (reference value: 0%); format: functional; method in brief: as §1
ACHN [31] = experiment: Induction of apoptosis in human ACHN cells assessed as necrotic cells at 1 uM after 72 hrs by Annexin V-FITC/propidium iodide staining based flow cytometric method (reference value: 0%); format: functional; method in brief: as §1
ACHN [32] = experiment: Induction of apoptosis in human ACHN cells assessed as viable cells at 2 uM after 72 hrs by Annexin V-FITC/propidium iodide staining based flow cytometric method (reference value: 100%); format: functional; conditions: read-out: Activity; method in brief: as §1
ACHN [33] = experiment: Induction of apoptosis in human ACHN cells assessed as early apoptotic cells at 2 uM after 72 hrs by Annexin V-FITC/propidium iodide staining based flow cytometric method (reference value: 0%); format: functional; method in brief: as §1
ACHN [34] = experiment: Induction of apoptosis in human ACHN cells assessed as late apoptotic cells at 2 uM after 72 hrs by Annexin V-FITC/propidium iodide staining based flow cytometric method (reference value: 0%); format: functional; method in brief: as §1
ACHN [35] = experiment: Induction of apoptosis in human ACHN cells assessed as necrotic cells at 2 uM after 72 hrs by Annexin V-FITC/propidium iodide staining based flow cytometric method (reference value: 0%); format: functional; method in brief: as §1
ACHN [36] = experiment: Induction of apoptosis in human ACHN cells assessed as viable cells at 4 uM after 72 hrs by Annexin V-FITC/propidium iodide staining based flow cytometric method (reference value: 100%); format: functional; conditions: read-out: Activity; method in brief: as §1
ACHN [37] = experiment: Induction of apoptosis in human ACHN cells assessed as early apoptotic cells at 4 uM after 72 hrs by Annexin V-FITC/propidium iodide staining based flow cytometric method (reference value: 0%); format: functional; method in brief: as §1
ACHN [38] = experiment: Induction of apoptosis in human ACHN cells assessed as late apoptotic cells at 4 uM after 72 hrs by Annexin V-FITC/propidium iodide staining based flow cytometric method (reference value: 0%); format: functional; method in brief: as §1
ACHN [39] = experiment: Induction of apoptosis in human ACHN cells assessed as necrotic cells at 4 uM after 72 hrs by Annexin V-FITC/propidium iodide staining based flow cytometric method (reference value: 0%); format: functional; method in brief: as §1

MIC (Escherichia coli): > 100 µg/mL
MIC (Staphylococcus aureus): > 100 µg/mL
MIC [4]: > 100 µg/mL
MIC (Pasteurella multocida): > 100 µg/mL
Compound: C=C(/C=N/O)[C@]1(OC)C[C@@]2(C)C(=CC1=O)C=C[C@H](OC(=O)/C=C/C(C)=C/[C@@H](C)CC)[C@@H]2C
Activity (ACHN [1]): 0.8%
viability at 2 µM (ACHN [2]): 91.4%
IC50 (ACHN [3]): 3.1 µM
IC50 (786-0): 27 µM
IC50 (OS-RC-2): > 50 µM
IC50 (HepG2): 5.9 µM
IC50 (SGC-7901): 17 µM
Activity (ACHN [5]): inactive
viability at 1 µM (ACHN [6]): 93.2%
Activity (ACHN [7]): 0.6%
Activity (ACHN [8]): 0.7%
Activity (ACHN [9]): 5.5%
Activity (ACHN [10]): 0.7%
Activity (ACHN [11]): 7.2%
viability at 4 µM (ACHN [12]): 76%
Activity (ACHN [13]): 1.1%
Activity (ACHN [14]): 1.1%
Activity (ACHN [15]): 21.8%
viability at 1 µM (ACHN [16]): 91.4%
Activity (ACHN [17]): 1.3%
Activity (ACHN [18]): 1.2%
Activity (ACHN [19]): 6%
viability at 2 µM (ACHN [20]): 87.1%
Activity (ACHN [21]): 2.3%
Activity (ACHN [22]): 1.3%
Activity (ACHN [23]): 9.3%
viability at 4 µM (ACHN [24]): 50%
Activity (ACHN [25]): 19.2%
Activity (ACHN [26]): 11.3%
Activity (ACHN [27]): 19.5%
viability at 1 µM (ACHN [28]): 90.8%
Activity (ACHN [29]): 1.8%
Activity (ACHN [30]): 1.1%
Activity (ACHN [31]): 6.2%
viability at 2 µM (ACHN [32]): 80.5%
Activity (ACHN [33]): 6.8%
Activity (ACHN [34]): 3.8%
Activity (ACHN [35]): 9%
viability at 4 µM (ACHN [36]): 6.9%
Activity (ACHN [37]): 83.8%
Activity (ACHN [38]): 8.5%
Activity (ACHN [39]): 0.8%

MIC (Escherichia coli): > 100 µg/mL
MIC (Staphylococcus aureus): > 100 µg/mL
MIC [4]: > 100 µg/mL
MIC (Pasteurella multocida): > 100 µg/mL
Compound: CC[C@@H]1OC(=O)c2cc(O)c(O)cc21
IC50 (ACHN [3]): 34 µM
IC50 (786-0): 28 µM
IC50 (OS-RC-2): > 50 µM
IC50 (HepG2): > 50 µM
IC50 (SGC-7901): > 50 µM
